This note sets out measurements from PMC7034990 (Science Advances, 2020).

Data set [1] relates to CFBE41o− cells. The data set can be described thus: Cell viability panel. Particulars: 24 hr, positive controls celastrol or cytochalasin D. Type of data set: cell-based. In a few lines: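 CFBE41o− cells. Proliferation: 5000 cells/well; after 24 h, test compound at several concentrations or DMSO; tracked 24 h by high-content imaging. MTT: 50,000 cells/well; treated 24 h after plating; next day MTT 0.5 mg/ml final, 3 h at 37°C; absorbance at 560 nm. Cell death: 50,000 cells/well, treated 24 h, then Hoechst 33342 plus propidium iodide stain and high-content imaging.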

Data set [2] has as its system Ca2+-activated Cl− secretion in bronchial epithelia. Briefly: Ca2+-activated Cl− secretion elicited by UTP. Type of data set: cell-based, human. The note with it: UTP 100 μM; ARN23765 10 nM, VX-809 1 μM, 24 hr. In a few lines: (§1)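 Primary bronchial epithelial cells came from lung-transplant bronchi and were differentiated on porous inserts, then kept 2–3 weeks under air-liquid culture. Correctors or DMSO were given in basolateral medium. Epithelia were mounted in a vertical diffusion chamber, bicarbonate saline (126 mM NaCl, 24 mM NaHCO3, 10 mM glucose) both sides, gassed 5% CO2:95% air, 37°C. Voltage was clamped and short-circuit current recorded. ENaC was blocked with amiloride (10 μM).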

In data set [3] the test system is F508del/F508del cultured bronchial epithelia. The data set can be described thus: Apical fluid pH measurement on CF bronchial epithelia. Type of data set: cell-based, human. Particulars: 24 hours. In a few lines: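 CF bronchial epithelia at air-liquid interface were treated 24 h with correctors or DMSO vehicle. The apical side then received 75 μl low-buffer modified PBS (pH 7.35) containing 100 μM CPT-cAMP and 1 μM VX-770, for 3 h at 37°C, 5% CO2. The recovered fluid was mixed with SNARF-1 (final 0.1 mg/ml), excited at 544 nm, and the 590/640 nm emission ratio converted to pH by calibration curve.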

Data set [4] addresses P574H-CFTR (Homo sapiens, UniProt P13569, P574H). The data set can be described thus: Rescue of P574H-CFTR in FRT cells. Type of data set: cell-based. Particulars: 37 °C or 32 °C. In a few lines:
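FRT cells stably co-expressing P574H-CFTR and HS-YFP (H148Q/I152L), plated at 50,000/well. After a PBS wash, cells were stimulated 25 min with forskolin 20 μM plus VX-770 1 μM. Iodide solution was then injected (final I− 100 mM) and YFP fluorescence read at 500/535 nm ex/em. Values were normalized to initial background-subtracted fluorescence. I− influx rate came from an exponential fit of the final 11 s.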

The target of data set [5] is ABC-B1 (MDR1, P-glycoprotein) (Homo sapiens, UniProt P08183). Briefly: ABC transporter inhibition, ABC-B1. Type of data set: in vitro ADME.
Data set [6] has as its target F508del-CFTR in CFBE41o− cells (Homo sapiens, UniProt P13569, DEL508-508). The data set can be described thus: F508del-CFTR half-life after cycloheximide block of protein synthesis. Type of data set: cell-based. Particulars: 24 hours of treatment then cycloheximide, ARN23765 1 nM, VX-809 1 μM.
For data set [7], the system named is receptors, monoamine transporters, ABC proteins, and hERG channel. The data set can be described thus: Off-target panel. Particulars: 10 μM.
In data set [8] the test system is F508del/F508del bronchial epithelial cells. The data set can be described thus: Short-circuit current recordings on primary CF bronchial epithelial cells. Type of data set: cell-based, human. In a few lines: as §1
The target in data set [9] is ABC-C2 (multidrug resistance-associated protein 2) (Homo sapiens, UniProt Q92887). Briefly: ABC transporter inhibition, ABC-C2. The note with it: read-out: inhibition of ABC-C2. Type of data set: in vitro ADME.
The test system of data set [10] is F508del-CFTR FRT cells. Briefly: Transepithelial electrical conductance. Type of data set: cell-based. Particulars: 24 hours, compared to VX-809 (1 μM). In a few lines:
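F508del-CFTR FRT cells on porous membranes were treated 24 h at 37°C, 5% CO2. Same saline both sides: 130 mM NaCl, 10 mM Na-Hepes pH 7.3, 10 mM glucose. TEER was read at baseline, after forskolin 20 μM + genistein 50 μM, then after PPQ102 30 μM, waiting 10 min per step. TEER values were converted to TEEC.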

Data set [11] concerns F508del-CFTR CFBE41o− cells. The data set can be described thus: HS-YFP assay in CFBE41o− cells expressing F508del-CFTR. Type of data set: cell-based.

For orientation: inhibition means the drop in the measured response relative to a control, in per cent. The term EC50 denotes the concentration at which the effect is half-maximal. Low values mean a more potent agent, high ones a less potent agent.

Structures are written as SMILES.

ABC-B1 (MDR1, P-glycoprotein), sequence (P08183 whole entry, species assumed): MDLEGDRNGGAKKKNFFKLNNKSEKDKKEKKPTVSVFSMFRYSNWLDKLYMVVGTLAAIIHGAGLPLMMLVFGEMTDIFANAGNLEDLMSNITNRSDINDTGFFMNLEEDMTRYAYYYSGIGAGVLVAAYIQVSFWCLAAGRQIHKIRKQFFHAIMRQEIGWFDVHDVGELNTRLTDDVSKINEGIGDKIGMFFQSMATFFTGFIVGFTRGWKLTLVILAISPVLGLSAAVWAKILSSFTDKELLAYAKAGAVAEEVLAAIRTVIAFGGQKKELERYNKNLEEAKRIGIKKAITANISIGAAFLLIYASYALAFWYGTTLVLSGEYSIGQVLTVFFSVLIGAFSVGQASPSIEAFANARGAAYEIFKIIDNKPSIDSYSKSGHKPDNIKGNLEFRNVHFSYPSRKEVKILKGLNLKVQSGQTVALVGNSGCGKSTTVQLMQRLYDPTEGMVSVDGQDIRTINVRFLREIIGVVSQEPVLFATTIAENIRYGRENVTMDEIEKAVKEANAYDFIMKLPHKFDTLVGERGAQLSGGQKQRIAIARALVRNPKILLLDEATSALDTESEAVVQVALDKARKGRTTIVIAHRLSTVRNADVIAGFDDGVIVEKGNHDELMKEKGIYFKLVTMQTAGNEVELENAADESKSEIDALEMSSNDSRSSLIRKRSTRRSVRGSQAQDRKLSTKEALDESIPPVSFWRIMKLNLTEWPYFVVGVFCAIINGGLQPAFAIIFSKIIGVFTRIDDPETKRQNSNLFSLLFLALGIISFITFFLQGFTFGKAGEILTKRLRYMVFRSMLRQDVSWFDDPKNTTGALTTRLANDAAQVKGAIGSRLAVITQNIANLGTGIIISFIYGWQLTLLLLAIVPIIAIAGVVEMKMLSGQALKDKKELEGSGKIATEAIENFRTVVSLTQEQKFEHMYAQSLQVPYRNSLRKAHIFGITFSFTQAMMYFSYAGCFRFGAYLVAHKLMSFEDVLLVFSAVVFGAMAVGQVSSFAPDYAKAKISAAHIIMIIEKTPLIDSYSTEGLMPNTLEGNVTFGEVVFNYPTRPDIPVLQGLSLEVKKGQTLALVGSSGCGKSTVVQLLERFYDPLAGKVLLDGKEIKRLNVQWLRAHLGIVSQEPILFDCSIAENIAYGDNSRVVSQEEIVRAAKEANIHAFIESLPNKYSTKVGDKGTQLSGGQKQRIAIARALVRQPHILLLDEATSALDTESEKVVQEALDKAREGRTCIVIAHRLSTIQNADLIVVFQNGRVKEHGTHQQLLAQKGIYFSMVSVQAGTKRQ
ABC-C2 (multidrug resistance-associated protein 2), sequence (Q92887 whole entry, species assumed): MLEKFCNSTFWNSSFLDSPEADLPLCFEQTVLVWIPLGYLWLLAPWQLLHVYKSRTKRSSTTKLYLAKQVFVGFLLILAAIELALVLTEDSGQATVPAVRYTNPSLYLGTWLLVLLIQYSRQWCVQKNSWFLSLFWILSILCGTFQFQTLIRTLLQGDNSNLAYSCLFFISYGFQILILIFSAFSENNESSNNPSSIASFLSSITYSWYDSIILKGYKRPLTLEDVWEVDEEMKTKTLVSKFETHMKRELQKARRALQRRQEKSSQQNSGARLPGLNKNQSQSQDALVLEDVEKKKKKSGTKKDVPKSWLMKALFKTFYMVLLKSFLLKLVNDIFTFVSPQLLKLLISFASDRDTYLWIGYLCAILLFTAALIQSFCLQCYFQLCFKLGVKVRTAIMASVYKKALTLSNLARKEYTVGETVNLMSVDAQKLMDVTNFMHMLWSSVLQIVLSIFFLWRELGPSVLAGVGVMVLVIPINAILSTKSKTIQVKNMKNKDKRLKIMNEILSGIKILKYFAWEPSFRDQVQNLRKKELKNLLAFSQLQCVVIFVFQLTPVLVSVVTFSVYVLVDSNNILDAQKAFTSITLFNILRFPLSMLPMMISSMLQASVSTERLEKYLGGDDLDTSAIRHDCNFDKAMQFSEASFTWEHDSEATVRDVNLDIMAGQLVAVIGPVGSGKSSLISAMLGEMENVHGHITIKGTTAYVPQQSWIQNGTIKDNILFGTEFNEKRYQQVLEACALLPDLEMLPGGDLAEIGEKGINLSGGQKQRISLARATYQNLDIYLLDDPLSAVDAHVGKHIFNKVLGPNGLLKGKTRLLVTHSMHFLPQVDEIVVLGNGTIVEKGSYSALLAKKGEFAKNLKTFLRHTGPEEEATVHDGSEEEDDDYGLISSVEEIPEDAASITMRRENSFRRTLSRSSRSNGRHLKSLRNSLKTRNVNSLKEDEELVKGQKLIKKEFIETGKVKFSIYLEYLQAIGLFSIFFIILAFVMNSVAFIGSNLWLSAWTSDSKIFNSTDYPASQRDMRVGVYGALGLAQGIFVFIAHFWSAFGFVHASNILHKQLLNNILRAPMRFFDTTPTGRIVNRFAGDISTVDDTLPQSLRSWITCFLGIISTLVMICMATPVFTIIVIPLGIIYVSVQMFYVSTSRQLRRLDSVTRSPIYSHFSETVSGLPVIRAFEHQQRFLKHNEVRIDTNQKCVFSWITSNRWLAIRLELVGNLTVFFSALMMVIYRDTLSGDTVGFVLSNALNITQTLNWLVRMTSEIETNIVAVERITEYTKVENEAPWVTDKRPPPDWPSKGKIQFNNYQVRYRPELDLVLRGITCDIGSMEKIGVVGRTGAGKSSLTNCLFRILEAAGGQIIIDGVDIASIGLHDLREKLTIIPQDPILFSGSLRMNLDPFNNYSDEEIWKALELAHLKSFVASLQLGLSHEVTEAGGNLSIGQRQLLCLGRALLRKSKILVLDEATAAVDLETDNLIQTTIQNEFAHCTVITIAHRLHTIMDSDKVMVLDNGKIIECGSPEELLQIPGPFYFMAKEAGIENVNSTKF

For the compound `CN(C(=O)c1cccc(-n2nc(C(F)(F)F)c3c2[C@@H](Oc2ccc(C(=O)O)cc2)CCC3)c1)c1ccc2c(c1)OC(F)(F)O2` [ARN23765], the “effect on cell viability” value in data set [1] was “did not impair cell proliferation nor caused cell toxicity”. Moreover, in [2], the “Ca2+-activated Cl− secretion” value is “unaffected”. The “pH of the apical fluid, combination of ARN23765 and 4172” value in data set [3] (ARN23765 10 nM plus 4172 10 μM) is given as “further increased pH to a level significantly higher than that measured with each corrector alone”. In addition, the “pH of the apical fluid, single corrector” value in [3] (ARN23765 10 nM, 4172 10 μM, versus control-treated cells) is given as “significant increase in pH”. Further, the “P574H-CFTR function” value in data set [4] was “improves the function of P574H-CFTR, particularly in combination with low temperature”. Also, the inhibition at 10 µM in data set [5] came out at 13%; in data set [9], 27%. Besides, the “increase of half-life of mature CFTR (band C)” value in [6] is reported as “threefold”. Also, the “effects on a panel of relevant biological targets” value in [7] is “no alerting effects”. In addition, the “effective concentrations lower compared to VX-809 and VX-661” value in data set [8] is recorded as “more than 5000 times”. In addition, the “time after removal of the compound at which correction can be observed” value in data set [8] is listed as “up to 36 hours”. Besides, the “improvement in potency (EC50) with respect to VX-809 / presently available corrector drugs” value in [8] (F508del/F508del bronchial epithelial cells) is “more than 5000 fold”. Besides, the concentration giving a half-maximal response (EC50) worked out at 0.038 nM in [8] (Homo sapiens, Epithelial cell) and 0.4 nM in data set [11] (Homo sapiens, CFBE41o-, 24 h). Besides, in data set [8] (VX-809 1 μM or ARN23765 1 nM for 72 hours), the “extent of rescue after 72 hours of treatment” value is “comparable to that of epithelia treated with these correctors for only 24 hours”. In [8] (VX-809 1 μM or ARN23765 1 nM for 120 hours, compared to 72 hours), the “F508del-CFTR rescue after 120 hours of treatment” value is given as “still maintained”. In addition, the “rescue of F508del-CFTR function” value in [8] (short-circuit current, CF primary bronchial epithelial cells, 24 hours) is “decreased at 1 μM”. Also, in [10], the “correction of F508del-CFTR, ∆TEEC” value is “high potency and efficacy”. In addition, in data set [11] (CFBE41o− cells, VX-809 1 μM, ARN23765 10 nM, or both), the “F508del-CFTR activity (QR) of the ARN23765/VX-809 combination” value was “no additive effect”.
